Measured values reported in ChEMBL document CHEMBL1142666, “Novel [2',5'-bis-O-(tert-butyldimethylsilyl)-beta-D-ribofuranosyl]- 3'-spiro-5''-(4''-amino-1'',2''-oxathiole-2'',2" -dioxide) derivatives with anti-HIV-1 and anti-human-cytomegalovirus activity” (J Med Chem, 2005).

Assays:
Conditions in all cases: Homo sapiens
CCRF-CEM [1] = assay: Effective concentration required to inhibit HIV-1 IIIB in CEM cell culture; format: functional, cell-based
Procedure, shortened: (§1)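 CEM cells (4 × 10^5/mL) infected at ~100 CCID50/mL and mixed with compound dilutions. Giant cell formation scored microscopically at day 4. EC50 = concentration inhibiting virus-induced cytopathicity by 50%.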

MT4 [2] = assay: Effective concentration required to inhibit HIV-2 ROD in MT-4 cell culture; format: functional, cell-based
Procedure, shortened: (§2)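 MT-4 cells (3 × 10^5/mL) infected at ~100 CCID50/mL and mixed with compound dilutions. Cytopathicity read by trypan blue exclusion at day 5. EC50 = concentration giving 50% protection against virus-induced loss of viability.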

MT4 [3] = assay: Effective concentration required to inhibit HIV-1 IIIB in MT-4 cell culture; format: functional, cell-based; procedure, shortened: as §2
CCRF-CEM [4] = assay: Cytostatic concentration required to inhibit CEM cell proliferation; format: functional
Procedure, shortened: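 CEM cells, mock-infected, grown with serial compound dilutions for 4 days. CC50 taken as the concentration that inhibits CEM cell proliferation by 50%.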

MT4 [5] = assay: Cytostatic concentration required to inhibit MT-4 cell proliferation; format: functional
Procedure, shortened: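 Mock-infected MT-4 cells (3 × 10^5/mL) incubated with compound dilutions for 5 days. Viable cells counted by trypan blue exclusion. CC50 = concentration reducing viable MT-4 cell number by 50%.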

CCRF-CEM [6] = assay: Effective concentration required to inhibit HIV-2 ROD in CEM cell culture; format: functional, cell-based; procedure, shortened: as §1
HEL [7] = assay: Minimal cytotoxic concentration required to cause microscopically visible alteration of cell morphology in HEL Cells; format: functional
Procedure, shortened: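 Uninfected HEL cells exposed to compound. Minimum cytotoxic concentration is the lowest level giving a microscopically detectable change in cell morphology.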

HEL [8] = assay: Effective concentration required to inhibit HCMV Davis in HEL Cells; format: functional, cell-based
Procedure, shortened: (§3)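 Confluent HEL cells infected with HCMV at 100 PFU/well. After 1-2 h, residual virus removed and MEM with 2% inactivated FCS added, with compound in duplicate at 5-fold dilution steps. After 7 days at 37 °C in 5% CO2, cells fixed with ethanol and Giemsa-stained; plaques or CPE scored microscopically. IC50 interpolated graphically; mean of two independent experiments.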

HEL [9] = assay: Effective concentration required to inhibit HCMV AD-169 in HEL Cells; format: functional, cell-based; procedure, shortened: as §3
HEL [10] = assay: Cytostatic concentration required to inhibit HEL cell proliferation; format: functional
Procedure, shortened: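 HEL fibroblasts seeded at 5 × 10^3 cells/well and grown 24 h, then given compound in duplicate. After 3 days at 37 °C in 5% CO2, cell number read on a Coulter counter. CC50 = concentration reducing cell growth by 50%.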

Row | Compound | EC50 (CCRF-CEM [1]) [nM] | EC50 (MT4 [2]) [µM] | EC50 (MT4 [3]) [nM] | CC50 (CCRF-CEM [4]) [µM] | CC50 (MT4 [5]) [µM] | EC50 (CCRF-CEM [6]) [µM] | MCC (HEL [7]) [µM] | EC50 (HEL [8]) [µM] | EC50 (HEL [9]) [µM] | CC50 (HEL [10]) [µM]
1 | Cc1cn([C@@H]2O[C@@H]3COC4(O)CS(=O)(=O)O[C@@]34[C@H]2O[Si](C)(C)C(C)(C)C)c(=O)[nH]c1=O (some centres not stated) | > 100000 | > 100 | > 100000 | > 100 | > 100 | > 100 |  |  |  | 
2 | CCOC(=O)NC(=O)NC1=CS(=O)(=O)O[C@@]12[C@@H](CO[Si](C)(C)C(C)(C)C)O[C@@H](n1cc(C)c(=O)n(C)c1=O)[C@@H]2O[Si](C)(C)C(C)(C)C | > 2000 | > 2 | > 2000 | 3 |  | > 2 | 16 | 1.8 | 2.3 | 14
3 | Cc1cn([C@@H]2O[C@@H]3COC4(O)CS(=O)(=O)O[C@@]34[C@H]2O)c(=O)[nH]c1=O (some centres not stated) | > 100000 | > 100 | > 100000 | > 100 | > 100 | > 100 |  |  |  | 
4 | Cc1cn([C@@H]2O[C@@H]3COC(=O)[C@]3(OS(C)(=O)=O)[C@H]2O)c(=O)[nH]c1=O | > 50000 | > 250 | > 50000 | 160 | ≥ 250 | > 50 | ≥ 400 | 164 | 179 | 36
5 | Cc1cn([C@@H]2O[C@H](CO[Si](C)(C)C(C)(C)C)C3(OS(=O)(=O)C=C3N)[C@H]2O[Si](C)(C)C(C)(C)C)c(=O)[nH]c1=O (some centres not stated) |  | > 10 |  |  | 12 | > 10 |  |  |  | 
6 | Cc1cn([C@@H]2O[C@H](CO[Si](C)(C)C(C)(C)C)[C@@]3(OS(=O)(=O)C=C3NCC(=O)OCc3ccccc3)[C@H]2O[Si](C)(C)C(C)(C)C)c(=O)n(C)c1=O | 6700 | > 250 |  | > 250 | > 250 | > 250 | ≥ 400 | > 400 | > 400 | > 200
7 | C=C(C)C(=O)NC(=O)NC1=CS(=O)(=O)O[C@@]12[C@@H](CO[Si](C)(C)C(C)(C)C)O[C@@H](n1cc(C)c(=O)n(C)c1=O)[C@@H]2O[Si](C)(C)C(C)(C)C | > 800 | > 0.8 | > 800 | 1.2 | 1.19 | > 0.8 | 20 | > 4 | > 20 | 1.2
8 | Cc1cn([C@@H]2O[C@H](CO[Si](C)(C)C(C)(C)C)[C@@]3(OS(=O)(=O)C=C3NCCC(=O)O)[C@H]2O[Si](C)(C)C(C)(C)C)c(=O)n(C)c1=O | > 10000 | > 50 | > 50000 | 19.4 | 11.5 | > 10 | 80 | 8 | > 16 | 34
9 | CCNC(=O)NC1=CS(=O)(=O)O[C@@]12[C@@H](CO[Si](C)(C)C(C)(C)C)O[C@@H](n1cc(C)c(=O)n(C)c1=O)[C@@H]2O[Si](C)(C)C(C)(C)C | > 2000 | > 2 | > 2000 | 4.26 |  | > 2 | ≥ 3.2 | 2 | 1.8 | 10
10 | CCOC(=O)CN1C(=O)CN(C(=O)NC2=CS(=O)(=O)O[C@@]23[C@@H](CO[Si](C)(C)C(C)(C)C)O[C@@H](n2cc(C)c(=O)n(C)c2=O)[C@@H]3O[Si](C)(C)C(C)(C)C)C1=O | 240 | > 2 | 880 | 1.42 | 1.43 | > 2 | ≥ 3.2 | 0.32 | 0.29 | 2.5
11 | Cc1cn([C@@H]2O[C@H](CO[Si](C)(C)C(C)(C)C)[C@@]3(OS(=O)(=O)C=C3NC(=O)C(=O)N3CCC3)[C@H]2O[Si](C)(C)C(C)(C)C)c(=O)n(C)c1=O | 700 | > 50 | 800 | 21.6 | 17.4 | > 10 | 65 | 10 | 10 | 84.4
12 | Cc1cn([C@@H]2O[C@H](CO[Si](C)(C)C(C)(C)C)[C@@]3(OS(=O)(=O)C=C3NCC(N)=O)[C@H]2O[Si](C)(C)C(C)(C)C)c(=O)n(C)c1=O | > 2000 | > 10 | > 10000 | 14.6 | 14.9 | > 2 | 16 | > 3.2 | > 3.2 | 13.5
13 | Cc1cn([C@@H]2O[C@H](CO[Si](C)(C)C(C)(C)C)[C@@]3(OS(=O)(=O)C=C3NC(=O)c3ccccc3)[C@H]2O[Si](C)(C)C(C)(C)C)c(=O)n(C)c1=O | > 5000 | > 5 | > 5000 | 4.91 | 4.9 | > 5 | ≥ 3.2 | 1.2 | 1.3 | 9.7
14 | CCOC(=O)CNC(=O)NC1=CS(=O)(=O)O[C@@]12[C@@H](CO[Si](C)(C)C(C)(C)C)O[C@@H](n1cc(C)c(=O)n(C)c1=O)[C@@H]2O[Si](C)(C)C(C)(C)C | > 2000 | > 2 | > 2000 | 5.02 | 3.78 | > 2 | 16 | > 3.2 | > 3.2 | 13
15 | Cc1cn([C@@H]2O[C@H](CO[Si](C)(C)C(C)(C)C)[C@@]3(OS(=O)(=O)C=C3NC(=O)C(=O)O)[C@H]2O[Si](C)(C)C(C)(C)C)c(=O)n(C)c1=O | 230 | > 10 | 1300 | 72.6 | 31.1 | > 50 | 400 | 36 | > 80 | 146
16 | Cc1cn([C@@H]2O[C@H](CO[Si](C)(C)C(C)(C)C)[C@@]3(OS(=O)(=O)C=C3NC(N)=O)[C@H]2O[Si](C)(C)C(C)(C)C)c(=O)n(C)c1=O | > 2000 | > 2 | > 2000 | 4.36 | 3.7 | > 2 | 16 | 2 | > 3.2 | 11
17 | COC(=O)C(=O)NC1=CS(=O)(=O)O[C@@]12[C@@H](CO[Si](C)(C)C(C)(C)C)O[C@@H](n1cc(C)c(=O)n(C)c1=O)[C@@H]2O[Si](C)(C)C(C)(C)C | 60 | > 4 | 80 | 5.57 | 10.3 | > 4 | > 400 | 179 | 253 | > 200
18 | COC(=O)NC1=CS(=O)(=O)O[C@@]12[C@@H](CO[Si](C)(C)C(C)(C)C)O[C@@H](n1cc(C)c(=O)n(C)c1=O)[C@@H]2O[Si](C)(C)C(C)(C)C | > 20000 | > 20 | > 20000 | 30.7 | 29.9 | > 20 | ≥ 50 | 25 | ≥ 20 | > 200
19 | COC(=O)CCNC1=CS(=O)(=O)O[C@@]12[C@@H](CO[Si](C)(C)C(C)(C)C)O[C@@H](n1cc(C)c(=O)n(C)c1=O)[C@@H]2O[Si](C)(C)C(C)(C)C | > 250000 | > 250 | > 250000 | > 250 | > 250 | > 250 | ≥ 400 | > 400 | > 400 | 94
20 | Cc1cn([C@@H]2O[C@H](CO[Si](C)(C)C(C)(C)C)[C@@]3(OS(=O)(=O)C=C3NC(=O)NC(=O)c3ccccc3)[C@H]2O[Si](C)(C)C(C)(C)C)c(=O)n(C)c1=O | > 2000 | > 10 | > 2000 | 2.29 | 3.33 | > 2 | ≥ 80 | 0.8 | 1.2 | ≥ 200
21 | Cc1cn([C@@H]2O[C@H](CO[Si](C)(C)C(C)(C)C)[C@@]3(OS(=O)(=O)C=C3N)[C@H]2O[Si](C)(C)C(C)(C)C)c(=O)n(C)c1=O | 40 | > 250 | 60 |  | 230 | > 250 |  |  |  | 
22 | Cc1cn([C@@H]2O[C@H](CO[Si](C)(C)C(C)(C)C)[C@@]3(OS(=O)(=O)C=C3NC(=O)C(N)=O)[C@H]2O[Si](C)(C)C(C)(C)C)c(=O)n(C)c1=O | 28 | > 2 | 57 | 9.96 | 9.59 | > 10 | ≥ 16 | 6.5 | 6.5 | 14.5
23 | Cc1cn([C@@H]2O[C@H](CO[Si](C)(C)C(C)(C)C)[C@@]3(OS(=O)(=O)C=C3NCC(=O)O)[C@H]2O[Si](C)(C)C(C)(C)C)c(=O)n(C)c1=O | > 10000 | > 10 | > 10000 | 65 | 30 | > 10 | 300 | 32 | ≥ 50 | 136
